# SENP8 block-1: inhibitors of human SENP8 protease; recombinant SENP8, Nedd8 substrate fluorescence; inhibition, % at 20 µM; 0.64% of 360,000 active; AID 602440; in the data active = inhibition mostly above about 40%, no sharp cut-off; inactive = mostly below about 27%
# SENP8 block-2: SENP8 protease inhibition; Q96LD8; purified SENP8, Z-RLRGG-aminoluciferin cleavage, luminescence; inhibition, % at 10 µM; 1.2% of 330,000 active; in the data active = inhibition above about 50%
# SENP6 block: SENP6 protease inhibition | Q9GZR1 | Recombinant SENP6 catalytic domain, aminoluciferin luminescence | inhibition, % at 10 µM | 1.8% of 330,000 active;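 active = inhibition above about 50% at the single tested dose, limit read from the data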;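 note: plate controls were DMSO wells with enzyme for no effect and DMSO wells lacking enzyme for full effect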
# Target sequence (Q9GZR1 628-1112 limits assumed): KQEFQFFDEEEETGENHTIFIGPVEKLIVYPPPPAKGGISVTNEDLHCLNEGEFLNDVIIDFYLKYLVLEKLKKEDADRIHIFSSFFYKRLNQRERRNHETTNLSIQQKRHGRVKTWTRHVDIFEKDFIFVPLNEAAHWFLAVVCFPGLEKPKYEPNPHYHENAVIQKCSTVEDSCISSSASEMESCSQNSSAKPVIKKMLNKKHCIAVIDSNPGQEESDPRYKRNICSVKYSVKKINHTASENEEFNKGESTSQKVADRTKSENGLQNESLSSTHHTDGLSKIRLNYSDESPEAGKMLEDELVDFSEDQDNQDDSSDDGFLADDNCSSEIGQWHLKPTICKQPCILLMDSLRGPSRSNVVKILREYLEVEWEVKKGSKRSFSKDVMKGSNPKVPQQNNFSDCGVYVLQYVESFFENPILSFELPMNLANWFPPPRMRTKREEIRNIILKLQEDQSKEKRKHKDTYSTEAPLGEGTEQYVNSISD
# SENP7 inh: inhibitors of human SENP7 protease; 1.5% of 330,000 active; Q9BQF6; inhibition, % at 5 µM; recombinant SENP7, Z-RLRGG-aminoluciferin luminescence, 40 min;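 active = inhibition above about 50% at the single test dose, limit read from the data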;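 note: plate controls were DMSO with enzyme for no effect and no enzyme buffer wells for full effect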
# Apaf1 inhib: blocks human Apaf-1 apoptosome activity. reconstituted apoptosome caspase-3 activity, DEVD-Rh110 fluorescence. inhibition, % at 20 µM. AID 489030. 0.71% of 330,000 active; active = inhibition of at least 40% at 20 µM;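 note: plate controls were DMSO wells for no effect and DEVD-CHO caspase inhibitor wells for full effect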
#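 Material: reconstituted apoptosome with Apaf-1, cytochrome c, caspase-9, procaspase-3, dATP; medium: pH 7.5 Hepes buffer with CHAPS, BSA, DTT; also added: cytochrome c and DEVD-Rh110 substrate; timing: 30 min plus 50 min, RT; signal: Rh110 fluorescence intensity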
# UBC13 inh: inhibitors of human UBC13 polyubiquitin chain formation | P61088 | TR-FRET | inhibition, % at 20 µM | 0.47% of 330,000 active; in the data active = inhibition above about 45%, passing the limit was not always enough
# Casp3 counter: counter-screen for UBC13 inhibitors: human caspase-3 inhibition | 4% of 1,400 active | Recombinant caspase-3, Caspase-Glo 3/7 luminescence, 60 min | shares compounds with UBC13 inh | AID 488856 | inhibition, % at 20 µM;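 active = mean inhibition across replicates above about 26%, limit read from the data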;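 note: plate controls were DMSO with caspase-3 for no effect and DMSO wells lacking enzyme for full effect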
# UBC13 conf: confirmation of human UBC13 polyubiquitin inhibitors. shares compounds with UBC13 inh. UBC13 polyubiquitination, TR-FRET, biochemical. inhibition, % at 10 µM. 68% of 1,400 active; in the data active = inhibition above about 45%
# Apaf-1 inh conf: confirmation of Apaf-1 inhibitors; shares compounds with Apaf1 inhib; reconstituted apoptosome, caspase-3 DEVD-Rh110 fluorescence; inhibition, % at 20 µM; 25% of 1,800 active; AID 504614;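 active = mean inhibition of at least 40% at 20 µM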;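 note: plate controls were DMSO wells for no effect and DEVD-CHO caspase inhibitor control wells for full effect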
# Rh110 quench: Rh110 signal interference in Apaf-1 inhibitor counter-screen; shares compounds with Apaf1 inhib; Rh110 fluorescence interference, quenched caspase reaction; activation (fluorescence interference), % at 20 µM; 1,800 tested, under 10 active;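 active = signal rise of 40% or more at 20 µM, treated as a fluorescence artifact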
# Fluor interf inh: counter-screen for Apaf-1 inhibitors: fluorescence interference, dose response; shares compounds with Apaf1 inhib; fluorescence interference counterscreen, Apaf-1 assay format; IC50, µM; 460 tested, under 10 active; call rule not given here
# An asterisk follows results filed as active; · = no result given. This is a sample that favours compounds with a hit; in the whole collection about 3% have one here.
SMILES,SENP8 block-1,SENP8 block-2,SENP6 block,SENP7 inh,Apaf1 inhib,UBC13 inh,Casp3 counter,UBC13 conf,Apaf-1 inh conf,Rh110 quench,others
OC(c1cc(C(F)(F)F)nc2c(C(F)(F)F)cccc12)C1CCCCN1 (centres undefined),15,-4,-4,4,48*,68*,-6,49*,27,2,
CC(=O)Nc1cccc(/C(C)=N/NS(=O)(=O)c2ccc(C)cc2)c1,2,1,3,-3,1,0,·,·,·,·,
CCOc1ccc(-c2cc(C(=O)NCCCn3ccnc3)c3cc(Br)ccc3n2)cc1,-374,-3,-7,2,42*,3,·,·,-1,9,
Cc1ccc(S(=O)(=O)CCC(=O)OCC(=O)Nc2cc(F)ccc2C)cc1,4,-3,7,10,9,-2,·,·,·,·,
COc1ccccc1-c1oc2ccccc2c1C#CC1(N)CCCCC1,-460,-3,-4,-11,68*,70*,-3,70*,28,5,
CC(C)(C)C1CCC(CN2C(Nc3ccccc3)=NC[C@@H]2Cc2ccccc2)CC1 (some centres undefined),12,-15,-18,-4,75*,72*,3,77*,17,11,
CC(=O)c1cccc(NC(=O)N(c2ccccc2)c2ccccc2)c1,10,-2,11,-4,2,-8,·,·,·,·,
NNC(=O)c1cc2c(ccc3ccccc32)o1,-123,-8,-2,-3,0,-7,·,·,·,·,
NC(N)=N/N=C/c1ccc(OCc2ccccc2)c(OCc2ccccc2)c1,13,-15,-24,2,61*,110*,-1,125*,42*,15,Fluor interf inh=>100
Cn1nc2sc3ccccc3n2c(=O)c1=O,-24,0,6,3,4,1,·,·,·,·,
O=C(CSc1nnc(CNC(=O)c2ccc(F)cc2)o1)NCc1ccc2c(c1)OCO2,2,0,-2,4,8,6,·,·,·,·,
CCCCCCc1cc2cc(-c3nnc(-c4ccccc4OC)o3)c(=O)oc2cc1O,-305,-4,8,1,62*,-29,·,·,64*,2,Fluor interf inh=>100
COc1ccc(CCC(=O)N2CCN(S(=O)(=O)c3cccc(C(F)(F)F)c3)CC2)cc1OC,22,-9,-6,-6,7,-7,·,·,·,·,
O=C(Nc1ccccc1N1CCCCC1)C1CCN(S(=O)(=O)c2cccc(C(F)(F)F)c2)CC1,4,-4,-13,-12,23,-8,·,·,·,·,
Cn1cnc(S(=O)(=O)N2CCN(c3ccc(F)cc3)CC2)c1,9,0,-8,3,-18,0,·,·,·,·,
CCNC(=S)NNC(=O)c1ccccn1,11,-10,-14,-3,-3,90*,-1,87*,·,·,
CC(=O)N1CCN(c2ccc([N+](=O)[O-])cc2)CC1,19,-5,9,3,0,-20,·,·,·,·,
COc1ccc(CNC(=O)C2(CC3CC(c4ccccc4)=NO3)CCNCC2)cc1 (centres undefined),12,1,-5,1,11,12,·,·,·,·,
CCc1ccc(CN2CCCC(CNC(=O)c3cccc(OC)c3OC)C2)cc1 (centres undefined),-5,-4,-23,2,2,-1,·,·,·,·,
COc1ccc(C[C@H]2CN3C(=NC[C@@H]3C(C)C)N2CCNC(=O)c2ccc(C)c(Br)c2)cc1,13,-5,-6,-3,47*,60*,-4,34,11,8,

# Assay outcomes (PubChem BioAssay)
